Experimental data published in ChEMBL document CHEMBL4043061, “Potent, Selective, Allosteric Inhibition of Human Plasmin by Sulfated Non-Saccharide Glycosaminoglycan Mimetics” (J Med Chem, 2017).
Activity calls are given as the source filed them. The rule behind the calls is not given here.

Columns and labels:
[1] = biological target: Plasminogen (Homo sapiens) (UniProt P00747); test: Allosteric inhibition of full length human plasmin by using chromogenic substrate spectrozyme PL preincubated for 5 mins followed by substrate addition by spectrophotometric method
How it was run: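 Inhibitor added from 0–20 mM aqueous stocks, or vehicle. After 5 min, Spectrozyme PL added (1 mM stock). Residual activity taken from initial rate of A405 rise. Logistic fit gives IC50, efficacy and Hill slope.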

[2] = biological target: Plasminogen (Homo sapiens) (UniProt P00747); test: Binding affinity to human plasmin assessed as loss of intrinsic tryptophan fluorescence at 250 uM by spectrofluorometric method
[3] = biological target: Coagulation factor XI (Homo sapiens) (UniProt P03951); test: Inhibition of human F11a by using chromogenic substrate S-2366 preincubated for 5 mins followed by substrate addition by spectrophotometric method
How it was run: (§1)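 Tris-HCl pH 7.4 buffer (100 mM NaCl, 2.5 mM CaCl2, 0.1% PEG8000, 0.02% Tween80) at 37 °C; factor IXa buffer also held 33% ethylene glycol. Final enzyme: factor Xa 1.09 nM, XIa 0.75 nM, XIIa 10 nM, IXa 250 nM, trypsin 0.145 µg/mL, chymotrypsin […]. Inhibitor from 0–20 mM stock, 5 min preincubation, then substrate. Initial A405 rate, sigmoidal dose–response fit.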

[4] = biological target: Plasminogen (Homo sapiens) (UniProt P00747); details: 200 uM
Homo sapiens = species: Homo sapiens; test: Inhibition of human chymotrypsin using chromogenic substrate spectrozyme Cty preincubated for 5 mins followed by substrate addition by spectrophotometric method; how it was run: as §1
[5] = biological target: Prothrombin (Homo sapiens) (UniProt P00734); test: Inhibition of human thrombin by using chromogenic substrate spectrozyme TH preincubated for 5 mins followed by substrate addition by spectrophotometric method
How it was run: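 Thrombin at 6 nM final, 25 °C, in 20 mM Tris-HCl pH 7.4 with 100 mM NaCl, 2.5 mM CaCl2, 0.1% PEG8000, 0.02% Tween80. Inhibitor (0–20 mM stock) or vehicle preincubated 5 min with enzyme. Spectrozyme TH added (1.0 mM stock). Residual activity read as initial rate of A405 increase and fitted to a sigmoidal dose–response curve.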

[6] = biological target: Coagulation factor X (Homo sapiens) (UniProt P00742); test: Inhibition of human F10a by using chromogenic substrate spectrozyme F10a preincubated for 5 mins followed by substrate addition by spectrophotometric method; how it was run: as §1
Chain of Coagulation factor X (Homo sapiens) (P00742 41-179 limits assumed): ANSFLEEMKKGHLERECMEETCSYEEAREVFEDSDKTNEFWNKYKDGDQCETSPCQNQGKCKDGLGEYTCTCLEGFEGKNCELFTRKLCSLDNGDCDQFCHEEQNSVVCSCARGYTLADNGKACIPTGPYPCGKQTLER
Chain of Coagulation factor X (Homo sapiens) (P00742 235-488 limits assumed): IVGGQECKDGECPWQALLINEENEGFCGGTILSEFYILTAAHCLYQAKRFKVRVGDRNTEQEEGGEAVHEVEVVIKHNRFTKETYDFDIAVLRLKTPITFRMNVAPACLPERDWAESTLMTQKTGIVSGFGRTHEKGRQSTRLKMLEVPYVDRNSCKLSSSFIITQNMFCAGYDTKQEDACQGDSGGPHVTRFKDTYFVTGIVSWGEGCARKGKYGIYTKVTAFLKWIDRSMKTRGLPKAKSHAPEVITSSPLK

Chain of Plasminogen (Homo sapiens) (P00747 97-580 limits assumed): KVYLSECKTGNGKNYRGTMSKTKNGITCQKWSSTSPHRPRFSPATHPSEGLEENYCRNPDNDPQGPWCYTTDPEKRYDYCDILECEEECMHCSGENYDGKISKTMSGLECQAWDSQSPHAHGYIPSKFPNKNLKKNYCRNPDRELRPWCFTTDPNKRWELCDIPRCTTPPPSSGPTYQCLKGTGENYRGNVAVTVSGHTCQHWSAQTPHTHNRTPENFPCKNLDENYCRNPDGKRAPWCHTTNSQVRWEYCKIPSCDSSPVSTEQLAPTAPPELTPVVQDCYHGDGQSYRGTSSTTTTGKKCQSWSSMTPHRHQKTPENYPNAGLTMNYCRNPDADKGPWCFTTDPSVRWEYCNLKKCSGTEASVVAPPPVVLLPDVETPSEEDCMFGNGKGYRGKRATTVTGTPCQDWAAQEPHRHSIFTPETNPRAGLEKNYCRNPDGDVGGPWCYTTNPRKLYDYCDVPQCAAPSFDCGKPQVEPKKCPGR
Chain of Plasminogen (Homo sapiens) (P00747 581-810 limits assumed): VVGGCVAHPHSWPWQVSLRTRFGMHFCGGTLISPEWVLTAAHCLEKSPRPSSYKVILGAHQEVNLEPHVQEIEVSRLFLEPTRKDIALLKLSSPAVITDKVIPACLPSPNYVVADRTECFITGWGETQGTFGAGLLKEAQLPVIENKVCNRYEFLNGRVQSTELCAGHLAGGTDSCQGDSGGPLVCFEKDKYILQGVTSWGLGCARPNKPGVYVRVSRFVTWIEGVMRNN
Chain of Coagulation factor XI (Homo sapiens) (P03951 19-387 limits assumed): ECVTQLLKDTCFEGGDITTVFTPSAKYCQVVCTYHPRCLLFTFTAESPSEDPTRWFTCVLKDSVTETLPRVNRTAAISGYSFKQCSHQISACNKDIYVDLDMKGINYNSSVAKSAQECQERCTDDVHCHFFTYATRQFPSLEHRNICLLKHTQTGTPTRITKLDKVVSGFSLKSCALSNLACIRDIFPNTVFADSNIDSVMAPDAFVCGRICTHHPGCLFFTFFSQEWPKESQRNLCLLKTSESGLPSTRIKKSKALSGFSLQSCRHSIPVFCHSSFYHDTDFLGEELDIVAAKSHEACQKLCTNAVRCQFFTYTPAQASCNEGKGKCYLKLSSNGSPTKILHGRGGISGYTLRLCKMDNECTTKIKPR
Chain of Coagulation factor XI (Homo sapiens) (P03951 388-625 limits assumed): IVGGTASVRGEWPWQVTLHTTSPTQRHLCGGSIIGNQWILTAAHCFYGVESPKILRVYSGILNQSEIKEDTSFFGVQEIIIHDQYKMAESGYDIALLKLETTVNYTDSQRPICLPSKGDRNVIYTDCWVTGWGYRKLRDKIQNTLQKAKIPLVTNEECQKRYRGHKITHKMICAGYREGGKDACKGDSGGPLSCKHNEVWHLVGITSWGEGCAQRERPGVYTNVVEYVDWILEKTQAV

SMILES | Efficacy [1] [%] | further results
O=c1c(OS(=O)(=O)O)c(-c2ccc(OS(=O)(=O)O)c(OS(=O)(=O)O)c2)oc2cc(OS(=O)(=O)O)cc(OCCCCOc3cc(OS(=O)(=O)O)cc4oc(-c5ccc(OS(=O)(=O)O)c(OS(=O)(=O)O)c5)c(OS(=O)(=O)O)c(=O)c34)c12 | 72 | 
O=c1c(OS(=O)(=O)O)c(-c2ccc(OS(=O)(=O)O)c(OS(=O)(=O)O)c2)oc2cc(OS(=O)(=O)O)cc(OCc3cccc(COc4cc(OS(=O)(=O)O)cc5oc(-c6ccc(OS(=O)(=O)O)c(OS(=O)(=O)O)c6)c(OS(=O)(=O)O)c(=O)c45)n3)c12 | 90 | 
Cc1cc(COc2cc(OS(=O)(=O)O)cc3oc(-c4ccc(OS(=O)(=O)O)cc4)cc(=O)c23)c(C)cc1COc1cc(OS(=O)(=O)O)cc2oc(-c3ccc(OS(=O)(=O)O)cc3)cc(=O)c12 | 94 | Activity [2]: 108%
O=c1c(OS(=O)(=O)O)c(-c2ccc(OS(=O)(=O)O)c(OS(=O)(=O)O)c2)oc2cc(OS(=O)(=O)O)cc(OCc3ccc(COc4cc(OS(=O)(=O)O)cc5oc(-c6ccc(OS(=O)(=O)O)c(OS(=O)(=O)O)c6)c(OS(=O)(=O)O)c(=O)c45)cc3)c12 | 93 to 98 | Efficacy [3]: 93%; inhibition [4]: Active; Efficacy (Homo sapiens): 92%; Efficacy [5]: 77%
O=c1cc(-c2ccc(OS(=O)(=O)O)cc2)oc2cc(OS(=O)(=O)O)cc(OCc3cccc(COc4cc(OS(=O)(=O)O)cc5oc(-c6ccc(OS(=O)(=O)O)cc6)cc(=O)c45)n3)c12 | 63 | 
O=c1cc(-c2ccc(OS(=O)(=O)O)cc2)oc2cc(OS(=O)(=O)O)cc(OCc3ccc(-c4ccc(COc5cc(OS(=O)(=O)O)cc6oc(-c7ccc(OS(=O)(=O)O)cc7)cc(=O)c56)cc4)cc3)c12 | 79 | 
Cc1cc(COc2cc(OS(=O)(=O)O)cc3oc(-c4ccc(OS(=O)(=O)O)c(OS(=O)(=O)O)c4)c(OS(=O)(=O)O)c(=O)c23)c(C)cc1COc1cc(OS(=O)(=O)O)cc2oc(-c3ccc(OS(=O)(=O)O)c(OS(=O)(=O)O)c3)c(OS(=O)(=O)O)c(=O)c12 | 104 | Activity [2]: 90%
O=c1c(OS(=O)(=O)O)c(-c2ccc(OS(=O)(=O)O)c(OS(=O)(=O)O)c2)oc2cc(OS(=O)(=O)O)cc(OCc3cccc(COc4cc(OS(=O)(=O)O)cc5oc(-c6ccc(OS(=O)(=O)O)c(OS(=O)(=O)O)c6)c(OS(=O)(=O)O)c(=O)c45)c3)c12 | 107 | 
O=c1cc(-c2ccc(OS(=O)(=O)O)cc2)oc2cc(OS(=O)(=O)O)cc(OCCCCOc3cc(OS(=O)(=O)O)cc4oc(-c5ccc(OS(=O)(=O)O)cc5)cc(=O)c34)c12 | 90 | 
O=c1c(OS(=O)(=O)O)c(-c2ccc(OS(=O)(=O)O)c(OS(=O)(=O)O)c2)oc2cc(OS(=O)(=O)O)cc(OCc3ccc(-c4ccc(COc5cc(OS(=O)(=O)O)cc6oc(-c7ccc(OS(=O)(=O)O)c(OS(=O)(=O)O)c7)c(OS(=O)(=O)O)c(=O)c56)cc4)cc3)c12 | 80 | 
O=c1c(O)c(-c2ccc(O)c(O)c2)oc2cc(O)cc(OCc3ccc(COc4cc(O)cc5oc(-c6ccc(O)c(O)c6)c(O)c(=O)c45)cc3)c12 | 111 | Efficacy [3]: 109%; Efficacy [5]: 91%; Efficacy [6]: 104%
O=c1cc(-c2ccc(OS(=O)(=O)O)cc2)oc2cc(OS(=O)(=O)O)cc(OCc3cccc(COc4cc(OS(=O)(=O)O)cc5oc(-c6ccc(OS(=O)(=O)O)cc6)cc(=O)c45)c3)c12 | 86 | 
O=c1cc(-c2ccc(OS(=O)(=O)O)cc2)oc2cc(OS(=O)(=O)O)cc(OCc3ccc(COc4cc(OS(=O)(=O)O)cc5oc(-c6ccc(OS(=O)(=O)O)cc6)cc(=O)c45)cc3)c12 | 89 | 
O=c1cc(-c2ccc(OS(=O)(=O)O)cc2)oc2cc(OS(=O)(=O)O)cc(OC/C=C/COc3cc(OS(=O)(=O)O)cc4oc(-c5ccc(OS(=O)(=O)O)cc5)cc(=O)c34)c12 | 90 | Activity [2]: 101%
O=c1cc(-c2ccc(OS(=O)(=O)O)cc2)oc2cc(OS(=O)(=O)O)cc(OCc3ccc(COc4cc(OS(=O)(=O)O)cc5oc(-c6ccc(OS(=O)(=O)O)c(OS(=O)(=O)O)c6)c(OS(=O)(=O)O)c(=O)c45)cc3)c12 | 109 | 
O=c1cc(-c2ccc(OS(=O)(=O)O)cc2)oc2cc(OS(=O)(=O)O)cc(OCCOc3cc(OS(=O)(=O)O)cc4oc(-c5ccc(OS(=O)(=O)O)cc5)cc(=O)c34)c12 | 79 | 
